Assay outcomes deposited in PubChem by The Scripps Research Institute Molecular Screening Center.
MC4R antag cAMP: blocks human MC4R cAMP signaling. P32245. MC4R-expressing cells, MTII-stimulated cAMP, LANCE TR-FRET. inhibition, % at 6.5 µM. 360,000 tested, 0.48% active. AID 540295;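 active = inhibition above its plate's cutoff, the mean of tested wells on that plate plus 3 SD, cut at about 29% in these data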
Target sequence (P32245 whole entry, looked up): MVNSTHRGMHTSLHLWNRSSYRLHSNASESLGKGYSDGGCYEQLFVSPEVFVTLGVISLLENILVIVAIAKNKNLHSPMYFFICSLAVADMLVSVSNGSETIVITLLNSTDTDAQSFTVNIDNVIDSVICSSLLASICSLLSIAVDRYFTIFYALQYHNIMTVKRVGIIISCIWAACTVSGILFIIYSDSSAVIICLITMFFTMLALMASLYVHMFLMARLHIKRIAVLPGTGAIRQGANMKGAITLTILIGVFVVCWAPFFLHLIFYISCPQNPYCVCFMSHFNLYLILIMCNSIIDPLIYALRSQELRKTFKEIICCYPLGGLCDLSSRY
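Material: U2OS-MC4R stable cell line | Reagent: Melanotan II challenge after compound preincubation | Doses: One concentration, 6.5 µM nominal | Incubation: 30-min compound preincubation, 1-h Melanotan II challenge, 1-h detection, room temperature | Signal: TR-FRET cAMP assay | Replicates: One well per compound, no replicates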
MsrA act: activates bovine MsrA enzyme. purified bovine MsrA, absorbance read-out. activation, % at 10.6 µM. 360,000 tested, 0.3% active; in the data active = activation above about 7.5%
MsrA inhibitor: inhibitors of bovine MsrA; purified bovine MsrA, absorbance read-out; inhibition, % at 15.5 µM; 360,000 tested, 0.75% active; in the data active = inhibition above about 4.5%
MC4R ag barr: activates human MC4R beta-arrestin recruitment. P32245. U2OS MC4R beta-arrestin complementation, luminescence; percent of melanotan II response, DMSO zero. activation, % at 8.9 µM. 360,000 tested, 0.98% active. AID 540308;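 active = activation above a per-plate cutoff, the mean activation of sample wells on that plate plus 3 SD, cut at about 8% in these data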
MC4R barr ag: human MC4R beta-arrestin agonism confirmation; shares compounds with MC4R ag barr; U2OS MC4R beta-arrestin recruitment, luminescence; scaled DMSO 0%, Melanotan II 100%; activation, % at 8.9 µM; 2,400 tested, 31% active; AID 602192;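 active = mean activation across replicates above the hit cutoff set in the earlier primary screen, cut at about 8% in these data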
MOR DOR agonist: OPRM1-OPRD1 heterodimer agonism counter-screen; shares compounds with MC4R ag barr; U2OS PathHunter beta-arrestin, beta-gal luminescence; percent of deltorphin B response, DMSO zero; activation, % at 9.2 µM; 2,400 tested, 5.8% active; AID 602194;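 active = mean activation across replicates exceeds the hit threshold derived in the earlier primary screen, cut at about 18% in these data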
Hits are given with their value; n = inactive; x = no result shown. A selection: hits, their analogues and other compounds. The true share with any hit is near 2.3%.

SMILES	MC4R antag cAMP	MsrA act	MsrA inhibitor	MC4R ag barr	MC4R barr ag	MOR DOR agonist
COc1ccc(C(=O)Nc2ccc(N3CCCCC3)cc2)cc1Br	n	n	n	13	n	n
CCOC(=O)c1cc2ccc(OC(=O)c3ccco3)cc2oc1=O	n	n	n	n	x	x
Cc1[nH]c2ccc(-c3nnc(SCC(=O)c4ccccc4F)o3)cc2c1C	n	n	n	10	n	n
O=C(CSCc1ccc(Cl)cc1)Nc1ccc(-c2nnc(-c3ccccc3)o2)cc1	n	n	n	9.9	n	n
Cc1ccc([N+](=O)[O-])cc1NC(=O)c1ccc(CSc2ccccc2)cc1	n	n	n	13.6	n	n
Cc1ccc(-c2nnc(-c3ccc(NC(=O)Cc4cccs4)cc3)o2)cc1	n	n	n	35.9	21.7	n
COC(=O)c1sccc1NC(=O)Nc1ccc(Cl)c(Cl)c1	n	n	n	13.0	n	n
O=C(CN1CCCC1)N/N=C/c1ccc(-c2cccc(Cl)c2)o1	n	n	n	n	x	x
COc1cccc(C=NNc2nc3ccccc3s2)c1OC	n	n	n	22.2	n	n
C[n+]1cn(CC(O)COCc2ccccc2)c2ccccc21 (stereo unspecified)	n	n	n	n	x	x
N#C/C(=C/c1ccc(N2CCCCC2)o1)C(=O)Nc1ccc(Cl)cc1	n	n	n	10.5	n	n
CCc1cc(-c2[nH]ncc2-c2ccc3c(c2)OCO3)c(O)cc1O	n	n	n	19	n	n
N#Cc1ccccc1S(=O)(=O)N1CCN(CC(=O)NCC2(N3CCOCC3)CCCCC2)CC1	n	n	n	n	x	x
COc1ccc(C(CC(=O)N2CCCC2)c2c(OC)cc(OC)c3ccc(=O)oc23)cc1 (stereo unspecified)	n	n	n	n	x	x
Cc1cc(F)cc(-c2cc(C(=O)NCC3CCCCC3)[nH]n2)c1	n	n	n	13	n	n
COc1ccccc1OCC(=O)Nc1ccc(NC(=O)COc2ccccc2OC)cc1	n	n	n	18	23	n
O=C(CSc1nc2c(sc3ccccc32)c(=O)n1Cc1ccco1)NCC1CCCO1 (stereo unspecified)	n	n	n	22	n	n
O=C(c1ccc(COc2ccc3ccccc3c2)o1)N1N=C(C(F)F)CC1(O)C(F)F (stereo unspecified)	n	n	x	30.0	15.6	n
COc1ccc(-c2nc(-c3ccc(Br)o3)no2)cc1	n	n	n	13.2	n	n
CCOc1ccc2nc(NC(=O)CSc3nc4cccnc4n3C)sc2c1	n	n	n	16	8.9	n
COc1cccc(NC(=O)CN(C)C(=O)c2cc(C)on2)c1	n	n	n	n	x	x
COc1ccc(-c2noc(-c3ccc(Br)o3)n2)cc1	n	n	n	n	x	x
O=C(Nc1cc(F)cc(F)c1)c1ccc(NCCc2ccccc2)c([N+](=O)[O-])c1	n	n	n	10.2	n	n
CC(C)c1ccc(NS(=O)(=O)c2ccc(-n3cccn3)cc2)cc1	n	n	n	13	17	n
Cc1cc(C(=O)Nc2sc(C)c(-c3ccc(F)cc3)c2C(N)=O)no1	n	n	n	13	n	n
SMILES	MC4R antag cAMP	MsrA act	MsrA inhibitor	MC4R ag barr	MC4R barr ag	MOR DOR agonist
O=C(CCCCCn1c(=S)[nH]c2ccc(N3CCOCC3)cc2c1=O)NCCc1ccccc1	n	n	n	18	n	18
O=C(Cn1cc(C(F)(F)F)ccc1=O)N/N=C/c1ccc(Cl)c(Cl)c1	n	n	n	13	n	n
CN1C(=O)/C(=C/c2ccc(OCc3ccc(F)cc3)cc2)NC1=S	n	n	n	20	n	n
CCCCOc1ccc(S(=O)(=O)NNC(=O)c2cc3ccccc3o2)cc1	n	n	n	n	x	x
O=S(=O)(c1ccc2nc(-c3ccccc3)[nH]c2c1)N1CCN(c2ccc(Cl)cc2)CC1	n	n	n	11	n	n
O=S(=O)(NCc1ccccc1)c1ccc(S(=O)(=O)N(Cc2ccccn2)Cc2ccco2)cc1	n	n	n	10	n	n
Fc1cccc(CN2CCC(Cc3ccccc3)CC2)c1	n	n	n	n	x	x
Cc1ccc(S(=O)(=O)NNC(=O)c2cnn(-c3ccccc3)c2-n2cccc2)cc1	n	n	n	n	x	x
COc1ccccc1-c1sc2ccccc2c1-c1ccc(OCCN2CCCCC2)cc1	n	n	x	n	x	x
COc1ccc(/C=C2/N=C(SCC(=O)Nc3cc(C)on3)N(c3ccccc3)C2=O)cc1	n	n	n	11	n	n
Cc1cc(NC(=O)COC(=O)c2oc3c(ccc4ccccc43)c2C)no1	n	n	n	18	n	n
Cc1ccc(-c2cc(C(=O)N/N=C/c3ccoc3)c3ccccc3n2)cc1	n	n	n	n	x	x
O=C(NCc1cccs1)c1cc(-c2ccc(O)cc2)on1	n	n	n	n	x	x
Cc1ccccc1OCC(=O)Nc1cccc(C(=O)O)c1	n	n	n	n	x	x
O=C(CNC(=O)c1ccc(Br)o1)Nc1cccc(-c2cnc3ccccc3n2)c1	n	n	n	16	n	n
O=[N+]([O-])c1ccc(N2CCOCC2)cc1NCc1ccccc1	n	n	n	n	x	x
CN1C[C@@H]2[C@@H]3C(=O)N(Cc4ccccc4)C(=O)[C@@H]3[C@](Cc3ccccc3)(C1=O)N2C(=O)c1ccccc1	n	n	n	n	x	x
Cc1ccc(C(=O)Nc2ccc(N3CCN(S(C)(=O)=O)CC3)cc2)cc1	n	n	n	n	x	x
CNC(=S)N/N=C/c1c(C)nn(-c2cccc(Cl)c2)c1Cl	n	n	n	22	n	n
Cc1ccc(-n2ccc(=O)c(C(=O)Nc3ccc(S(=O)(=O)Nc4nccc(C)n4)cc3)n2)cc1	n	n	n	n	x	x
C=CCNC(=O)C1CC(=O)N(c2ccc(OCC(=O)Nc3ccc(CC)cc3)cc2)C1 (stereo unspecified)	n	n	n	n	x	x
COc1cc(C(=O)NCCC(C)C)ccc1OCc1ccc(Cl)cc1Cl	n	n	n	n	x	x
Cc1ccc(S(=O)(=O)Nc2ccccc2F)cc1C(=O)N1CCCC1	n	n	n	n	x	x
COc1ccc(CNC(=O)CCCn2c(=S)[nH]c3cc4c(cc3c2=O)OCO4)cc1	n	n	n	n	x	x
O=C(Nc1ccc(-c2nnc(-c3ccco3)o2)cc1)C(c1ccccc1)c1ccccc1	n	n	n	22.7	n	n
SMILES	MC4R antag cAMP	MsrA act	MsrA inhibitor	MC4R ag barr	MC4R barr ag	MOR DOR agonist
Cc1nc2ccccc2c2oc(C(=O)Nc3ccc(C(C)C)cc3)cc12	n	n	n	27	9.2	n
Cc1c(C(=O)NC2CCCc3ccccc32)oc2ccc(S(=O)(=O)N3CCCCC3)cc12 (stereo unspecified)	n	n	n	n	x	x
O=S(=O)(Nc1cc(Sc2cccc3cccnc23)c(O)c2ccccc12)c1ccc(F)cc1	x	x	n	x	x	x
COC(=O)c1ccc(OCC(=O)Nc2ccsc2C(=O)OC)cc1	n	n	n	n	x	x
O=C(c1cnccn1)N1CCCC(N2CCN(c3cccc(Cl)c3)CC2)C1 (stereo unspecified)	n	n	n	n	x	x
COc1ccc(NC(=O)CSc2ccc(-c3cccnc3)nn2)c(OC)c1	n	n	n	n	x	x
